Common to all, as to format: functional, cell-based
The target of test [1] is T1, Urotensin-2 receptor (Homo sapiens) (UniProt Q9UKP6).
T1 sequence (whole entry): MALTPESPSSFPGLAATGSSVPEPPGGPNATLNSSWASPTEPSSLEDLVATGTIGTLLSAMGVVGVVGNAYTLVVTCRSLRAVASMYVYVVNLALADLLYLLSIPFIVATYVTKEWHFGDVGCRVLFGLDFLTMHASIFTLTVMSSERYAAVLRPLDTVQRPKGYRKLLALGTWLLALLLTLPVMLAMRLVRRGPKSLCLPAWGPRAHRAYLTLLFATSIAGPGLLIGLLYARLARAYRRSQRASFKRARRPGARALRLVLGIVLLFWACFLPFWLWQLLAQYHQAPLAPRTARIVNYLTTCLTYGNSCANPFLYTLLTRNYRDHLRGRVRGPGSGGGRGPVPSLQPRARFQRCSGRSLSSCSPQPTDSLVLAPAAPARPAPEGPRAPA
Kind of test: Agonist activity at human urotensin-2 receptor transfected in NIH3T3 cells after 5 days by R-SAT assay relative to urotensin-2. Summed up: (§1)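 NIH-3T3 cells grown to 80% confluence in DMEM with 10% bovine calf serum and 1% penicillin/streptomycin/glutamine, transfected 18 h with human UII receptor plus β-galactosidase marker, then trypsinized and frozen. Thawed batches were quality-checked with control compound, then incubated with compounds or reference ligands for five days in 5% CO₂. Reporter enzyme activity read at 420 nm.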

The next test has as its target T2, Urotensin-2 receptor (Homo sapiens, UniProt Q9UKP6).
T2 sequence (Q9UKP6 whole entry): T1 sequence (whole entry)
Kind of test: (§2) Agonist activity at human urotensin-2 receptor transfected in NIH3T3 cells after 5 days by R-SAT assay. Summed up:
as §1

Test [2] addresses T1, Urotensin-2 receptor (Homo sapiens). The test is described as §2. The gist of the method:
as §1

The source made the active and inactive calls. The calls are words filed in the database; no cut-off is given here.

As to `CN(C)CCC(NC(=O)CCc1ccc(C(F)(F)F)cc1)c1ccc2ccccc2c1` (stereo not given), the Efficacy in test [1] is 75%. Further, it took 372 nM to reach a half-maximal effect on Urotensin-2 receptor (EC50).
For the compound `CN(C)CCC(NC(=O)/C=C/c1ccccc1)c1ccc(Cl)cc1` (stereo not given), the Efficacy in test [1] is 128%.
Still for that read-out and setting: then `Cc1ccc(C(CCN(C)C)NC(=O)CCc2ccc(C(F)(F)F)cc2)cc1` (stereo not given), with 60%.
With `COc1ccc(CCC(=O)NC(CCN(C)C)c2ccc3ccccc3c2)cc1` (stereo not given), the Efficacy in test [1] amounted to 113%. Moreover, the EC50 (in general, the concentration at which the effect is half-maximal) at Urotensin-2 receptor was 1410 nM.
For `COc1ccc(CC(=O)NC(CCN(C)C)c2ccc(C)cc2)cc1` (stereo not given), the Efficacy in test [1] stood at 62%.
Regarding `CN(C)CCC(NC(=O)/C=C/c1ccccc1)c1ccc2ccccc2c1` (stereo not given), the Efficacy in test [1] came to 116%.
In test [1], `Cc1ccc(C(CCN(C)C)NC(=O)Cc2ccc(C(F)(F)F)cc2)cc1` (stereo not given) displayed an Efficacy of 25%.
For the compound `CN(C)CCC(NC(=O)/C=C/c1ccc(C(F)(F)F)cc1)c1ccc2ccccc2c1` (stereo not given), in test [1], the Efficacy was 117%. This compound gave an EC50 on Urotensin-2 receptor of 135 nM.
With `CN(C)CCC(NC(=O)CCc1ccccc1)c1ccc(Cl)cc1` (stereo not given), in test [1], the Efficacy is 139%.
Compound `CN(C)CCC(NC(=O)CCc1ccc(C(F)(F)F)cc1)c1ccc(Cl)cc1` (stereo not given) yielded an Efficacy in test [1] of 73%.
`COc1ccc(/C=C/C(=O)NC(CCN(C)C)c2ccc3ccccc3c2)cc1` (stereo not given) had an Efficacy in test [1] of 106%. It took 380 nM to reach a half-maximal effect on Urotensin-2 receptor (EC50).
Consider `CN(C)CCC(NC(=O)Cc1ccccc1)c1ccc(Cl)cc1` (stereo not given), for which the Efficacy in test [1] is 76%.
In the case of `COc1ccc(CC(=O)NC(CCN(C)C)c2ccc3ccccc3c2)cc1` (stereo not given), the outcome in test [1] and in test [2] was inactive.
In turn, `COc1ccc(CCC(=O)NC(CCN(C)C)c2ccc(C)cc2)cc1` (stereo not given) displayed an Efficacy in test [1] of 67%.
In turn, `Cc1ccc(C(CCN(C)C)NC(=O)/C=C/c2ccc(C(F)(F)F)cc2)cc1` (stereo not given) returned an Efficacy in test [1] of 96%. At Urotensin-2 receptor, this compound showed a half-maximal effective concentration (EC50) of 437 nM.
`CN(C)CCC(NC(=O)C#Cc1ccccc1)c1ccc2ccccc2c1` (stereo not given): the Efficacy in test [1] is 115%.
`CN(C)CCC(NC(=O)Cc1ccccc1)c1ccc2ccccc2c1` (stereo not given) came in with an Efficacy in test [1] of 121%.
Compound `COc1ccc(/C=C/C(=O)NC(CCN(C)C)c2ccc(C)cc2)cc1` (stereo not given) registered an Efficacy in test [1] of 79%. Moreover, a half-maximal response at Urotensin-2 receptor (EC50) required 2000 nM.
In turn, `COc1ccc(CCC(=O)NC(CCN(C)C)c2ccc(Cl)cc2)cc1` (stereo not given) showed an Efficacy in test [1] of 101%.
The compound `COc1ccc(CC(=O)NC(CCN(C)C)c2ccc(Cl)cc2)cc1` (stereo not given) gave an Efficacy in test [1] of 65%.
`Cc1ccc(C(CCN(C)C)NC(=O)C#Cc2ccccc2)cc1` (stereo not given) came in with an Efficacy in test [1] of 131%.
Regarding `Cc1ccc(C(CCN(C)C)NC(=O)/C=C/c2ccccc2)cc1` (stereo not given), the Efficacy in test [1] was 97%. The same compound gave an EC50 at Urotensin-2 receptor of 1550 nM.
For `Cc1ccc(C(CCN(C)C)NC(=O)Cc2ccccc2)cc1` (stereo not given), the Efficacy in test [1] came to 83%.
Consider `CN(C)CCC(NC(=O)Cc1ccc(C(F)(F)F)cc1)c1ccc(Cl)cc1` (stereo not given), for which the Efficacy in test [1] turned out to be 53%.
The compound `Cc1ccc(C(CCN(C)C)NC(=O)CCc2ccccc2)cc1` (stereo not given) registered an Efficacy in test [1] of 73%.
For the compound `COc1ccc(/C=C/C(=O)NC(CCN(C)C)c2ccc(Cl)cc2)cc1` (stereo not given), the Efficacy in test [1] is 99%. At Urotensin-2 receptor, a half-maximal response (EC50) required 513 nM.
Consider `CN(C)CCC(NC(=O)Cc1ccc(C(F)(F)F)cc1)c1ccc2ccccc2c1` (stereo not given), for which the Efficacy in test [1] turned out to be 40%.
Compound `CN(C)CCC(NC(=O)C#Cc1ccccc1)c1ccc(Cl)cc1` (stereo not given) came in with an Efficacy in test [1] of 124%.
With `CN(C)CCC(NC(=O)CCc1ccccc1)c1ccc2ccccc2c1` (stereo not given), the Efficacy in test [1] is 107%.
Take `CN(C)CCC(NC(=O)/C=C/c1ccc(C(F)(F)F)cc1)c1ccc(Cl)cc1` (stereo not given): the Efficacy in test [1] is 133%. In addition, the concentration for a half-maximal effect (EC50) at Urotensin-2 receptor was 129 nM.

The record behind these values is ChEMBL document CHEMBL1142882, “Design, parallel synthesis and SAR of novel urotensin II receptor agonists” (Eur J Med Chem, 2007).
